# Compound activity (PubChem)
# MrgX1 allo act: human MrgX1 positive allosteric modulation, primary screen; Q96LB2; AID 588675; B-score at 10 µM; actives 0.63% (n = 310,000); MrgX1-HEK293, Fluo-4 calcium flux, FDSS; hits give high values;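 active = plate-corrected calcium response at least 3 library SD above typical, normal starting fluorescence, not activating the receptor alone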;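 note: compound read alongside a low EC10 to EC30 dose of BAM8-22 agonist; peak minus trough fluorescence over baseline measured at the second addition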
# Target sequence (Q96LB2 whole entry, looked up): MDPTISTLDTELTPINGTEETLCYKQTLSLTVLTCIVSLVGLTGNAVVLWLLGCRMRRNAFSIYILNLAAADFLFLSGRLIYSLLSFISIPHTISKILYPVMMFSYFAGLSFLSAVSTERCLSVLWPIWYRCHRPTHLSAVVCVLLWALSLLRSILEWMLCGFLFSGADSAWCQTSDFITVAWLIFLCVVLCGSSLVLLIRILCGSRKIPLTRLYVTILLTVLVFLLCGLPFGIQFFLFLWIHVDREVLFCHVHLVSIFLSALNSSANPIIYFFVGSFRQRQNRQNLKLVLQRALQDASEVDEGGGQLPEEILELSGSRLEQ
# RGS4 act: RGS4 potentiation or activation | HEK293 M3R/inducible RGS4, carbachol calcium flux Fluo4; hits give low values | B-score at 10 µM | actives 0.92% (n = 310,000);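 active = B-score of the integrated calcium signal more than 4 SD below the library mean, with starting fluorescence not abnormally high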;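 note: negative B-score means reduced calcium response which marks RGS4 activation or potentiation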
#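 Test system: HEK293 cells with stable M3R and inducible RGS4; also added: carbachol at ECmax as muscarinic agonist stimulus; schedule: dye loading 30 min 37 °C, buffer rest 30 min RT; technique: kinetic calcium fluorescence imaging with Fluo4-AM dye, 2 µM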
# MrgX1 antag: human MrgX1 receptor antagonism, primary screen; MRGX1-HEK293 calcium flux, Fluo-4, BAM8-22 antagonism; hits give low values; B-score at 10 µM; actives 1.3% (n = 310,000); Q96LB2;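 active = calcium-response B-score plate-corrected more than 3 library SD below zero, starting fluorescence within 5 deviations, no agonist response on first addition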;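 note: peak minus trough fluorescence over baseline after final BAM8-22 challenge near maximal dose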
# RGS4 block: human RGS4 inhibition; HEK293 M3R/RGS4 inducible, Fluo-4 calcium flux; hits give high values; triggered by carbachol at its EC20; B-score at 10 µM; actives 0.45% (n = 310,000); AID 463165;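 active = B-score, a plate-corrected calcium signal, over three deviations above library mean, with baseline fluorescence within five deviations of library mean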;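 note: RGS4 expression induced by doxycycline in cells with stable M3 receptor; B-score is computed from the integrated fluorescence ratio over baseline after carbachol; higher B-score means a larger calcium signal and so more RGS4 inhibition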
# MrgX1 ag: human MrgX1 receptor agonism, primary screen; AID 588627; B-score at 10 µM; actives 0.44% (n = 310,000); Q96LB2; MrgX1-HEK293 cells, Fluo-4 calcium fluorescence, agonist mode; hits give high values;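 active = calcium response B-score plate-corrected fluorescence ratio at least 3 library SD, with starting fluorescence B-score inside 5 SD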
#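 Assay system: stable human MrgX1 HEK293 cell line. Quantity: 15,000 cells per well. Schedule: cells plated overnight, dye loaded 0.5 h 37 °C, 0.5 h room temperature. Detection: Fluo-4 NW calcium-flux fluorescence, kinetic read. Read-out basis: peak-minus-minimum fluorescence over baseline, converted to B scores. Control set: positive and negative control wells on each plate.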
# The depositor's hits bear a star; i = inactive; . = no result shown. Most compounds without a hit are left out; they make up all but 3.5% or so of the library.
SMILES,MrgX1 allo act,RGS4 act,MrgX1 antag,RGS4 block,MrgX1 ag
CS(=O)(=O)c1ccc2c(c1)sc1nc(=O)c(/C=C3/C=CC(=O)C(O)=C3)c(N)n12,28*,i,i,i,i
O=C(Nc1ccccc1N1CCCCC1)c1ccc(-c2cccc(Cl)c2)o1,i,i,i,i,i
Cc1ccoc1C(=O)NCCNc1ccc(Cl)cc1[N+](=O)[O-],i,i,-5.1*,i,i
c1ccc(C[n+]2ccc3ccccc3c2)cc1,i,-7.9*,i,i,i
O=C(NC(C(=O)N/N=C/c1ccncc1)c1n[nH]c(=O)c2ccccc12)c1ccccc1 (centres undefined),i,i,i,i,i
CC(C)c1ccc(N(CC(=O)NCCSCc2ccco2)S(C)(=O)=O)cc1,7.1*,i,i,i,i
CCc1c(O)nc(SCC(=O)Nc2ccc(OC)cc2)n(C2CCCCC2)c1=O,i,i,i,i,i
COc1ccc(CS(=O)(=O)c2ncn[nH]2)cc1,i,i,i,i,i
O=C(NCc1ccco1)C1CCN(S(=O)(=O)c2cccc([N+](=O)[O-])c2)CC1,i,i,i,i,i
O=C(Cc1cccs1)NNC(=S)NC(=O)c1ccccc1,i,i,i,i,43*
CCCc1cc(C(=O)N2CCN(C(c3ccccc3)c3ccccc3)CC2)no1,i,-7.4*,i,i,i
COc1ccc(C(=O)/C=C/c2cc(OC)c(O)c(OC)c2)c(F)c1,i,i,i,i,30*
COc1ccc(C(CCN2CCCCC2)c2c(OC)cc(OC)c3c(-c4ccccc4)cc(=O)oc23)cc1 (centres undefined),14*,i,i,i,i
CCC(=O)O[C@]1(C(=O)SCF)[C@H](C)C[C@H]2[C@@H]3C[C@H](F)C4=CC(=O)C=C[C@]4(C)[C@@]3(F)[C@@H](O)C[C@@]21C,i,i,-6.2*,i,i
COC(=O)c1cccc(Cn2nc(C)c([N+](=O)[O-])c2C)c1,i,i,-6.6*,i,i
Cc1ccc(NS(=O)(=O)c2ccc(C(=O)NCC(c3ccco3)N(C)C)cc2)cc1 (centres undefined),i,i,-4.9*,i,i
COc1ccc(C2=NOC(C(=O)NCCCN3CCOCC3)C2)cc1 (centres undefined),i,i,-5.1*,i,i
O=C(CSc1nc2ccc([N+](=O)[O-])cc2s1)NCC1CCCO1 (centres undefined),i,i,i,i,i
Cc1c(C(=O)NCCC2=CCCCC2)oc2ccc(S(=O)(=O)N3CCC4(CC3)OCCO4)cc12,i,-8*,i,i,i
COc1ccc(NS(=O)(=O)c2cccc(C(=O)NCC(c3ccc(OC)cc3)N3CCOCC3)c2)cc1 (centres undefined),i,i,-4.7*,i,i
O=C1OC(c2cccc([N+](=O)[O-])c2)C2(CCCC2)C(=O)C12CCCCC2 (centres undefined),i,i,i,i,i
O=C(O)/C=C/C(=O)NCc1ccccc1,i,i,i,i,i
c1ccc(Nc2ncnc3sc4c(c23)CCC4)cc1,i,i,i,i,i
Clc1cccc(CNc2nc(-c3cccnc3)nc3ccccc23)c1,.,-9.2*,.,i,.
COc1ccccc1NS(=O)(=O)c1cc(C(=O)NCC(c2ccco2)N2CCCCC2)ccc1C (centres undefined),i,i,-5.4*,i,i
SMILES,MrgX1 allo act,RGS4 act,MrgX1 antag,RGS4 block,MrgX1 ag
O=C(NCc1ccccc1Cl)c1cnc2n(c1=O)CCS2,i,i,-4.7*,i,i
Cc1cc(OCCN2CCC(Cc3ccccc3)CC2)ccc1[N+](=O)[O-],i,-8*,i,i,i
Cc1ccc(/C=N/N2CCN(Cc3ccccc3)CC2)cc1,i,i,i,i,i
COC(=O)c1c(NC(=O)COC(=O)C2CCC2)sc(C)c1C,i,i,i,i,i
CC1CCCN(S(=O)(=O)c2ccccc2[N+](=O)[O-])C1 (centres undefined),i,i,i,i,i
COc1ccc(OC)c(C(=O)Nc2ccc3[nH]ccc3c2)c1,i,i,i,i,i
